A selection: hits, their analogues and other compounds. The true share with any hit is near 4.6%.
OX1R antag-1 = antagonists of human orexin 1 receptor (OX1R). O43613. OX1R-expressing cells, FRET antagonist read-out. inhibition, % at 6.6 µM. 330,000 compounds, 1.8% hits. AID 485270; in the data active = inhibition mostly above about 38%, no sharp cut-off; inactive = mostly below about 40%
CHO parental Ca = counter-screen for OX1R antagonists: effect in parental CHO cells; parental CHO-K1, ATP-induced calcium, Fluo-8 fluorescence; inhibition, % at 5.6 µM; 330,000 compounds, 0.63% hits;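 active = inhibition above that plate's mean sample inhibition plus 3 SD, cut at about 26% in these data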
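test system = CHO parental line | reagent = ATP stimulus | measured by = intracellular calcium via Fluo-8 no-wash fluorescent dye | control set = ATP and no-ATP DMSO wells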
OX1R antag-2 = human HCRTR1 antagonism; O43613; CHO/OX1R cells, Fluo-8 calcium fluorescence, orexin A; inhibition, % at 5 µM; 330,000 compounds, 0.43% hits; AID 434989;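 active = inhibition above its plate's threshold, mean inhibition of all tested compounds on the plate plus 3 SD, cut at about 37% in these data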
GPR7 antagonist = blocks human GPR7 receptor signaling. P48145. GPR7-expressing cells, fluorescence antagonist assay. inhibition, % at 4.4 µM. 290,000 compounds, 1.1% hits; in the data active = inhibition above about 16%, passing the limit was not always enough;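 also: cells stimulated with the agonist NPW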
Target sequence (P48145 whole entry, looked up): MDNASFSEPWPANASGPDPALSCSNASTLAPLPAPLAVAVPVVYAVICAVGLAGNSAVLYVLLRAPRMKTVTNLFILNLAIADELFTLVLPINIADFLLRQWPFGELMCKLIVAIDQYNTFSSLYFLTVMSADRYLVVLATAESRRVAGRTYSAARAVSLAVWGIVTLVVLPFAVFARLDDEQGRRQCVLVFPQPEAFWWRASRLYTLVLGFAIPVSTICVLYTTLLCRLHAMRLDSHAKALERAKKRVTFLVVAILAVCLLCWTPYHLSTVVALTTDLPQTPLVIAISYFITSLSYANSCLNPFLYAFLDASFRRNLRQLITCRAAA
TAAR1 ag = human TAAR1 agonism | Q96RJ0 | CHO RD-HGA16 TAAR1, Fluo-8 calcium fluorescence; vehicle wells 0%, saturating PEA agonist 100% | activation, % at 3 µM | 360,000 compounds, 0.99% hits | AID 624467;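 active = activation above the mean activation of all test compounds in the run plus 3 SD, cut at about 38% in these data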
Target sequence (Q96RJ0 whole entry, looked up): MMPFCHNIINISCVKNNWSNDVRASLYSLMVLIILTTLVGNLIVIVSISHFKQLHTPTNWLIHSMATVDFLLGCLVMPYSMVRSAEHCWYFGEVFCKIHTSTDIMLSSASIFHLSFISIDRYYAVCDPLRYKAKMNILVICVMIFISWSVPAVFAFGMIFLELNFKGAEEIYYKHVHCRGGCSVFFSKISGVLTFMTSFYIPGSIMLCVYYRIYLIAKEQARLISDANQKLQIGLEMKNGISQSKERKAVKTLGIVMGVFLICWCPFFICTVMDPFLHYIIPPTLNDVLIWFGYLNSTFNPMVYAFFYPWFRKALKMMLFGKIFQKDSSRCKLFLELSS
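Benchmarks: low control DMSO, high control PEA (EC100); System: CHO RD-HGA16 cells carrying human TAAR1 plus Gα16; Detection: Fluo-8 fluorescence, 5 s baseline then 140 s kinetic read; Schedule: 17-24 h plating, Fluo-8 75 min 37 °C, 30 min RT; Read-out basis: % activation from peak over basal fluorescence ratio, DMSO-to-PEA scaled.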
TAAR1 antagonist = antagonists of human TAAR1; Q96RJ0; CHO RD-HGA16 TAAR1, Fluo-8 calcium fluorescence, antagonist; inhibition, % at 3 µM; 360,000 compounds, 1.5% hits; AID 624466;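 active = inhibition above a per-plate cutoff, the mean inhibition of test compounds on that plate plus 3 SD, cut at about 49% in these data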
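Assay system: CHO-derived RD-HGA16 cells stably expressing human TAAR1 plus Gα16. Timing: 140 s kinetic read after compound, 140 s after agonist. Technique: kinetic Fluo-8 calcium fluorescence measurement. Measure: % inhibition of agonist calcium response.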
OX1R Fluo8 conf = OX1R (human) antagonism, confirmed | CHO/OX1R cells, orexin A calcium Fluo-8 fluorescence | AID 492963 | 1,100 compounds, 38% hits | inhibition, % at 5 µM | shares compounds with OX1R antag-2; in the data active = inhibition above about 29%
CHO Ca counter = counter-screen for OX1R antagonists: effect in parental CHO cells; parental CHO-K1, ATP-induced calcium, Fluo-8 fluorescence; shares compounds with OX1R antag-2; 1,100 compounds, 9.3% hits; inhibition, % at 5.6 µM;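 active = inhibition above a per-plate limit, the mean inhibition of that plate's test compounds plus 3 SD, cut at about 25% in these data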
OX1R HTRF confirm = OX1R (human) antagonism, HTRF confirmed | shares compounds with OX1R antag-1 | OX1R-expressing cells, HTRF antagonist assay | inhibition, % at 6.6 µM | 1,800 compounds, 49% hits | AID 492964; in the data active = inhibition above about 55%;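 also: CHO cells expressing OX1R stimulated with orexin A at about EC80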
CHO-K1 HTRF = signal in parental CHO-K1 cells, OX1R antagonist counter-screen; shares compounds with OX1R antag-1; HTRF counterscreen; inhibition, % at 6.6 µM; 1,800 compounds, 48% hits; AID 493232; in the data active = inhibition above about 17%
A number is an active result; i = inactive; nt = not tested or not shown.

SMILES | OX1R antag-1 | CHO parental Ca | OX1R antag-2 | GPR7 antagonist | TAAR1 ag | TAAR1 antagonist | OX1R Fluo8 conf | CHO Ca counter | OX1R HTRF confirm | CHO-K1 HTRF
COC(=O)C[C@@H]1C[C@@H]2c3cc(NS(=O)(=O)c4ccc(F)cc4)ccc3O[C@@H]2[C@H](CO)O1 | nt | nt | nt | nt | i | i | nt | nt | nt | nt
CC(C)C(NC(=S)NCc1ccccc1)C(=O)O (configuration not stated) | i | i | i | i | i | i | i | i | nt | nt
Nc1[nH]c(C(=O)c2ccc(Br)cc2)c(-c2ccc(Br)cc2)c1C(=O)NCc1ccc(-c2ccccc2)cc1 | nt | nt | nt | nt | i | i | nt | nt | nt | nt
O=C1CCC(C(=O)NCCN2C(=O)S/C(=C\c3cccnc3)C2=O)=NN1 | 106 | i | i | i | i | i | nt | nt | i | 59
CCn1c(-c2ccccc2Cl)nn(CC(=O)Nc2cc(Cl)ccc2Cl)c1=S | 53.8 | i | 46.4 | i | i | i | i | i | i | i
Cc1cc(NCCCN)nc(-c2ccccc2O)n1 | 55.2 | i | i | i | i | i | i | i | i | i
Cn1c2ccccc2c2cc(/C=N/NC(=O)c3ccc(O)cc3O)ccc21 | 91.5 | i | i | i | nt | nt | i | 25.0 | 73.3 | i
O=C(Nc1ccccc1)c1cccc(N2C(=O)C3C4C=CC(C5CC45)C3C2=O)c1 (configuration not stated) | i | i | i | i | i | i | nt | nt | nt | nt
Cc1ccsc1-c1cc2nc(NCCCN(C)C)n(C)c(=O)c2s1 | nt | nt | nt | nt | i | i | nt | nt | nt | nt
Cc1ccc(-c2c(C)sc(NC(=O)C3C4CCC(O4)C3C(=O)O)c2C(=O)OC(C)C)cc1 (configuration not stated) | 78 | i | 52 | i | i | i | i | i | 60 | i
O=C(Nc1cccc(-c2nc3ccccc3[nH]2)c1)c1ccco1 | 72.7 | i | i | i | i | i | i | i | i | i
CCCCS(=O)(=O)N1CCCc2nc(C)c(C)cc21 | nt | nt | nt | nt | i | i | nt | nt | nt | nt
CC(=O)Nc1ccc(NC(=O)C(C)OC(=O)COc2ccc(Nc3ccccc3)cc2)cc1 (configuration not stated) | 30.7 | i | 41.4 | nt | i | i | 32.9 | i | i | i
CC(=O)Nc1cccc(OCC(=O)NC(C)c2ccc3ccccc3c2)c1 (configuration not stated) | 90 | i | 51 | i | i | i | 62 | i | 78 | i
COc1cccc(/C=N/NC(=O)c2nnn(-c3nonc3N)c2CN(C)c2ccccc2)c1 | 70 | i | 52 | i | i | i | 41 | i | 93 | i
CC(C)S(=O)(=O)N[C@@H]1c2cc3c(cc2[C@H](c2ccccc2)[C@H]1C)OCO3 | nt | nt | nt | nt | i | i | nt | nt | nt | nt
COc1ncnc2c1ncn2CCCNCc1ccccc1 | nt | nt | nt | nt | i | i | nt | nt | nt | nt
O=C(NCc1ccc(Cl)cc1)N1CCN(C(=O)c2ccccc2)CC1 | nt | nt | nt | nt | i | i | nt | nt | nt | nt
C=CCn1c(SCc2ccc(C(=O)Nc3nccs3)cc2)nnc1-c1ccc(C)c(Cl)c1 | 79.3 | i | 70.5 | i | i | 64.8 | 68.9 | i | 82.0 | i
Nc1nc2ccc(-c3nc4ccccc4o3)cc2s1 | 97 | i | 72 | i | i | i | 32 | i | 89 | i
Brc1ccc2nc(C3CCCCC3)c(Cc3ccccc3)n2c1 | nt | nt | nt | nt | i | i | nt | nt | nt | nt
COC(=O)C1=C(C)N(Cc2ccc(Br)cc2)C(=S)NC1c1ccc(OC)cc1 (configuration not stated) | nt | nt | nt | nt | i | i | nt | nt | nt | nt
CC(=O)N1Cc2cc(C(=O)NCC(F)(F)F)nc(-c3cccc(-c4cc5ccccc5o4)c3)c2[C@@H]1CCO | nt | nt | nt | nt | i | i | nt | nt | nt | nt
CN(Cc1c(C(=O)N/N=C/c2cccs2)nnn1-c1nonc1N)c1ccccc1 | 82 | i | 55 | i | i | i | 32 | i | 89 | i
NC(=O)c1ccc(Nc2ccc([N+](=O)[O-])cc2[N+](=O)[O-])cc1 | 107.1 | i | i | i | i | i | nt | nt | i | 54.3
SMILES | OX1R antag-1 | CHO parental Ca | OX1R antag-2 | GPR7 antagonist | TAAR1 ag | TAAR1 antagonist | OX1R Fluo8 conf | CHO Ca counter | OX1R HTRF confirm | CHO-K1 HTRF
COc1ccccc1N(C)S(=O)(=O)c1ccc(Cl)c(C(=O)OCc2c(C)noc2C)c1 | 54.2 | i | i | i | i | i | i | i | i | i
O=C(NCCN1CCOCC1)c1cc(Sc2ccccc2Cl)nc2ccccc12 | 91.3 | i | i | i | i | i | nt | nt | 90.0 | i
CCc1ccc(-c2cc(C)no2)cc1S(=O)(=O)NCCCN1CCN(c2ccccc2)CC1 | 41 | i | i | i | i | i | i | i | i | i
COc1cc2cc(C(=O)N/N=C/c3ccccc3Cl)[nH]c2cc1OC | 76 | i | i | i | i | i | i | i | 89 | i
Cc1cc(C)c(Cn2cnc(-c3ccc([N+](=O)[O-])cc3)c2)c(C)c1 | i | i | i | i | i | i | nt | nt | nt | nt
O=[N+]([O-])c1ccccc1N/N=C/c1c[nH]c2ccccc12 | i | i | i | i | i | i | nt | nt | nt | nt
COc1cc(Cl)c(C)cc1NC(=O)CN1CCN(C(=O)c2cccs2)CC1 | nt | nt | nt | nt | i | i | nt | nt | nt | nt
O=C(NCCN1CCOCC1)c1ccc(Cl)c([N+](=O)[O-])c1 | i | i | i | i | i | i | nt | nt | nt | nt
COCc1cc(N2CCN(C(=O)OC(C)(C)C)C[C@H]2C)ccc1N1CC[C@@H](O)C1 | nt | nt | nt | nt | i | i | nt | nt | nt | nt
COc1cc2cc(C(=O)N/N=C/c3ccc(F)cc3)[nH]c2cc1OC | 67 | i | i | i | i | i | i | i | 73 | i
Cc1cc(C)cc(CSCC(=O)N/N=C/c2ccc(OCC(=O)NCc3ccco3)cc2)c1 | 58.5 | i | 50.3 | i | nt | nt | 31.8 | i | i | i
CC(C)c1ccc([C@@H]2O[C@H](C)CC3=C2C(=O)OC(C)(C)O3)cc1 | nt | nt | nt | nt | i | i | nt | nt | nt | nt
COc1ccc(/C=C2/SC(=O)N(CCC(=O)Nc3ccc(C)cc3)C2=O)cc1OC | i | i | i | i | i | i | nt | nt | nt | nt
COc1ccc2oc(C(=O)Nc3nc4ccccc4[nH]3)c(C)c2c1 | 53.3 | i | i | i | i | i | i | i | i | i
O=C1NCCCN1Cc1ccc(F)cc1Cl | nt | nt | nt | i | i | i | nt | nt | nt | nt
O=C1C=C(N(CCO)Cc2ccccc2)c2ccccc2C1=O | nt | nt | nt | i | nt | nt | nt | nt | nt | nt

Screens deposited in PubChem by The Scripps Research Institute Molecular Screening Center.
